According to ChEMBL document CHEMBL1125218, “Substituted 2-(aminomethyl)piperidines: a novel class of selective protein kinase C inhibitors” (J Med Chem, 1991):

How the values were obtained:
[1] = molecular target: cAMP-dependent protein kinase catalytic subunit alpha (Rattus norvegicus) (UniProt P27791); test: In vitro inhibition of cAMP-dependent kinase Protein kinase A isolated from rat brain by 100 uM.
Summary of the method: (§1)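 PKA catalytic subunit at 4 ng/mL in 20 mM Tris with 10 μM histone, 100 μM dibutyryl-cAMP and 100 μM [³²P]ATP. Percent inhibition measured at 100 μM test compound.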

[2] = molecular target: T1, Protein kinase C, PKC; classical (Rattus norvegicus, UniProt P05696+P68403+P63319); test: Inhibition of PMA and [Ca2+] induced 32P incorporation into histones by partially purified rat brain Protein kinase C
Summary of the method: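 Partially purified rat brain PKC activated by PMA, Ca²⁺ and phosphatidylserine. Read-out is inhibition of ³²P incorporation into histones. IC50 taken from concentration-inhibition curves run up to 100 μM inhibitor. Some values are extrapolated.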

[3] = molecular target: cAMP-dependent protein kinase catalytic subunit alpha (Rattus norvegicus) (UniProt P27791); test: (§2) Inhibition of cAMP-dependent kinase PKA(Protein kinase A) catalytic subunit at 100 uM; summary of the method: as §1
[4] = molecular target: T1, Protein kinase C, PKC; classical; test: In vitro inhibition of [32P] incorporation into histones by rat brain partially purified Protein kinase C in the presence of PMA, [Ca2+] and phosphatidylserine.
Summary of the method: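 Partially purified rat brain PKC activated by PMA, Ca²⁺ and phosphatidylserine. Read-out is inhibition of ³²P incorporation into histones. Some values are extrapolated.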

[5] = molecular target: T2, Protein kinase C alpha type (Rattus norvegicus, UniProt P05696); test: Inhibition of [3H]-phorbol dibutyrate binding to Protein kinase C alpha
[6] = molecular target: T2, Protein kinase C alpha type; test: Effect of Phosphatidylserine on inhibition of Protein kinase C alpha
[7] = molecular target: cAMP-dependent protein kinase catalytic subunit alpha (Rattus norvegicus) (UniProt P27791); test: Inhibition of cAMP-dependent kinase PKA (Protein kinase A) catalytic subunit at 100 uM; summary of the method: as §1
[8] = molecular target: cAMP-dependent protein kinase catalytic subunit alpha (Rattus norvegicus, UniProt P27791); test: as §2

SMILES | inhibition [1] [%] | IC50 [4] [µM] | other results
CCCCCCCCCCCCCCC(=O)N1CCCCC1CNC(=O)[C@@H](N)CCCCN (some centres not stated) | – | – | IC50 [2]: 38 µM; inhibition [3]: 0%
CCCCCCCCCCCCC(=O)N1CCCCC1CNC(=O)[C@H](C)N (some centres not stated) | 0 | 52 | –
CCCCCCCCCCCCC(=O)N1CCCCC1CNC(=O)[C@@H](N)CC(C)C (some centres not stated) | – | – | IC50 [2]: 154 µM; inhibition [3]: 0%
CCCCCCCCCCCCC(=O)N1CCCCC1CNC(=O)[C@@H](N)CCCCN (some centres not stated) | 0 | 20 | IC50 [5]: 23 µM; Ki [6]: 12 µM
CCCCCCCCCCCCCCCCC(=O)N1CCCCC1CNC(=O)[C@@H](N)CCCCN (some centres not stated) | 0 | 46 | –
CCCCCCCCCCCCCC(=O)N1CCCCC1CN (configuration not stated) | – | – | IC50 [2]: 36 µM; inhibition [7]: 46%
CCCCCCCCCCCCCCCCCC(=O)N1CCCCC1CNC(=O)[C@@H](N)CCCCN (some centres not stated) | 38 | 36 | –
CCCCCCCCCCCCC(=O)N1CCCCC1CNC(=O)[C@@H](N)Cc1ncc[nH]1 (some centres not stated) | 0 | 60 | –
CCCCCCCCCCCCC(=O)N1CCCCC1CNC(=O)CN (configuration not stated) | 0 | 51 | –
CCCCCCC(=O)N1CCCCC1CNC(=O)[C@@H](N)CCCCN (some centres not stated) | 0 | – | –
CCCCCCCCC(=O)N1CCCCC1CNC(=O)[C@@H](N)CCCCN (some centres not stated) | 0 | – | –
CCCCCCCCCCCCCCCC(=O)N1CCCCC1CNC(=O)[C@@H](N)CCCCN (some centres not stated) | 0 | 45 | –
CCCCCCCCCCCCC(=O)N1CCCCC1CNC(=O)[C@@H](N)CCCN=C(N)N (some centres not stated) | 0 | 72 | –
CCCCCCCCCCCCC/C=C/[C@@H](O)[C@@H](N)CO [SPHINGOSINE] | – | 57 | IC50 [8]: 98 µM
CCCCCCCCCCCCC(=O)N1CCCCC1CNC(=O)[C@@H](N)CCC(=O)OCc1ccccc1 (some centres not stated) | 0 | 92 | –
CCCCCCCCCCCCCC(=O)N1CCCCC1CNC(=O)[C@@H](N)CCCCN (some centres not stated) | 0 | 48 | –

Second part, led by results:

inhibition [1] [%] | IC50 [4] [µM] | SMILES | other results
0 | – | CCCCCCCCCCCCC(=O)N1CCCCC1CNC(=O)[C@@H](N)CCC(=O)O (some centres not stated) | –
0 | 23 | CCCCCCCCCCCCC(=O)N1CCCCC1CNC(=O)[C@@H](N)CCCN (some centres not stated) | –
0 | 45 | CCCCCCCCCCCCC(=O)N1CCCCC1CNC(=O)[C@@H](N)CO (some centres not stated) | –
0 | 102 | CCCCCCCCCCCC(=O)N1CCCCC1CNC(=O)[C@@H](N)CCCCN (some centres not stated) | –
0 | 299 | CCCCCCCCCCC(=O)N1CCCCC1CNC(=O)[C@@H](N)CCCCN (some centres not stated) | –
0 | 159 | CCCCCCCCCCCCC(=O)N1CCCCC1CNC(=O)[C@@H](N)CCSC (some centres not stated) | –
0 | 72 | CCCCCCCCCCCCC(=O)N1CCCCC1CNC(=O)[C@@H](N)CCC(N)=O (some centres not stated) | –
0 | 34 | CCCCCCCCCCCCC(=O)N1CCCCC1CNC(=O)[C@H](N)CCCCN (some centres not stated) | –
